Data set [1] deals with T1, TGF-beta receptor type-1 (Homo sapiens, UniProt P36897).
T1 sequence (P36897 whole entry): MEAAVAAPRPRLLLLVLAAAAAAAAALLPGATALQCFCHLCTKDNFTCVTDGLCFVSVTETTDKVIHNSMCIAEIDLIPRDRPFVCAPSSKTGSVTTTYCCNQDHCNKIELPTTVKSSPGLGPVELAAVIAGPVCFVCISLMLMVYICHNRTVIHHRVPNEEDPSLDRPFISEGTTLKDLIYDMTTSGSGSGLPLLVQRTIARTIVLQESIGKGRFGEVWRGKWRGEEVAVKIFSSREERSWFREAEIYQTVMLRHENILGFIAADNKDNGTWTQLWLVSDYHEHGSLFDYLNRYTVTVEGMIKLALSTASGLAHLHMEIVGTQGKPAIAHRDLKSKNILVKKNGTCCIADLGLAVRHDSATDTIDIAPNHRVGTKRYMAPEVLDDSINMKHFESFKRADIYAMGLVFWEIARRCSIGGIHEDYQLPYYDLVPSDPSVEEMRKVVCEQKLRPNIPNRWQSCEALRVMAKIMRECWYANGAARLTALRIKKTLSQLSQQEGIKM
Briefly: Inhibition of recombinant human N-terminal GST-tagged TGFbeta1 receptor (80 to end residues) expressed in baculovirus infected Sf9 insect cells using casein as substrate measured after 2 hrs by ADP-Glo assay. In general terms: ADP-Glo turns the ADP formed in a reaction into a luminescent signal.

The target of data set [2] is T2, TGF-beta receptor type-1 (Rattus norvegicus) (UniProt P80204).
T2 sequence (whole entry): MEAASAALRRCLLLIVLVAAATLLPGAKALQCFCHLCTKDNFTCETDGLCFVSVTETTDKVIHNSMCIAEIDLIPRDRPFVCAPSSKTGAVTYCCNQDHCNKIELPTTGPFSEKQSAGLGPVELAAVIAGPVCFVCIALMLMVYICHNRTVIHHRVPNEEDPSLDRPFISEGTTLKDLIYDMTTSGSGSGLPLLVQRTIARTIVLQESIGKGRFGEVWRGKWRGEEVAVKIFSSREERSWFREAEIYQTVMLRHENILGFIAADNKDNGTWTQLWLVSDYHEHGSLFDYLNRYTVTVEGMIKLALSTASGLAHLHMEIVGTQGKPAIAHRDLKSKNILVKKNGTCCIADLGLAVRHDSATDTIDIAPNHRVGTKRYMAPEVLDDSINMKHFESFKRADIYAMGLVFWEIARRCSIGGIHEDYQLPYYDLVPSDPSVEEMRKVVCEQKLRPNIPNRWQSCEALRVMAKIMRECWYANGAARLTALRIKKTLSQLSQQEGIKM
Put plainly: Inhibition of TGFbeta1 receptor in TGFbeta1-stimulated Sprague-Dawley rat cardiac fibroblasts assessed as reduction in collagen 3 mRNA expression at 2.5 to 10 uM measured after 12 hrs by qRT-PCR analysis. The procedure, abridged:
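Primary rat cardiac fibroblasts (3×10^5 per well) treated with compound plus 10 ng/mL TGFβ1 for 12 h. Total RNA extracted and target transcripts measured by SYBR Green qRT-PCR, normalized to GAPDH.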
On the technique in general: Quantitative PCR measures a nucleic acid by following its amplification.

The species entered for data set [3] is Rattus norvegicus. Briefly: Effect on TGFbeta2 receptor expression in TGFbeta1-stimulated Sprague-Dawley rat cardiac fibroblasts at 2.5 to 10 uM measured after 5 mins by Western blot analysis. The class given is functional. In general terms: A western blot detects proteins with antibodies after separation by electrophoresis.
Data set [4] concerns the target T2, TGF-beta receptor type-1 (Rattus norvegicus). Put plainly: Inhibition of TGFbeta1 receptor in TGFbeta1-stimulated Sprague-Dawley rat cardiac fibroblasts assessed as reduction in alpha-SMA expression measured after 12 hrs by Western blot analysis. The essentials: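 Primary rat cardiac fibroblasts (passages 2–4, 3×10^5 per well) treated with compound plus 10 ng/mL TGFβ1 for 12 h; tested at 2.5, 5 and 10 µM. Lysates run on 10% SDS-PAGE (30 µg protein), probed for FN, α-SMA and collagen I/III, and quantified by densitometry against GAPDH. N=3 independent experiments.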

The test system of data set [5] is Rattus norvegicus. Briefly: Antifibrotic activity in abdominal aortic constriction Sprague-Dawley rat model of cardiac fibrosis assessed as ejection fraction at 5 mg/kg, ip administered once daily for 4 weeks measured post-last dose by echocardiography (reference value: 79.59 +/- 3.13%). Type of data set: functional.
Data set [6] has as its target T2, TGF-beta receptor type-1 (Rattus norvegicus). Put plainly: Inhibition of TGFbeta1 receptor in TGFbeta1-stimulated Sprague-Dawley rat cardiac fibroblasts assessed as reduction in Smad3 nuclear translocation at 10 uM measured after 5 mins by Western blot analysis. The procedure, abridged: (§1)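 Primary rat cardiac fibroblasts treated with 10 µM compound plus 10 ng/mL TGFβ1 for 5 min. Nuclear and cytosolic fractions separated with a kit and Smad2/Smad3 measured by Western blot.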

Data set [7] concerns Rattus norvegicus. Put plainly: Antifibrotic activity in abdominal aortic constriction Sprague-Dawley rat model of cardiac fibrosis assessed as systolic left ventricular internal diameter at 5 mg/kg, ip administered once daily for 4 weeks measured post-last dose by echocardiography (reference value: 3.99 +/- 0.41 mm). The class given is functional.
Data set [8] has as its target TGF-beta receptor type-2 (Homo sapiens) (UniProt P37173). Put plainly: Inhibition of recombinant human N-terminal GST-tagged TGFbeta2 receptor (190 to end residues) expressed in baculovirus infected Sf9 insect cells up to 100 uM using MBP as substrate measured after 2 hrs by ADP-Glo assay. The essentials: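 Recombinant human TβRII produced in Sf9 cells. Compound serially diluted from DMSO and incubated with enzyme, 50 µM ATP and 0.1 g/L MBP for 2 h at room temperature. Kinase activity read as ADP generated.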

Data set [9] concerns Rattus norvegicus. Briefly: Antifibrotic activity in abdominal aortic constriction Sprague-Dawley rat model of cardiac fibrosis assessed as reduction in Smad2 phosphorylation in heart at 5 mg/kg, ip administered once daily for 4 weeks measured post-last dose by Western blot analysis. The class given is functional, organism-based. The procedure, abridged: (§2)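 AAC rats dosed ip daily for 4 weeks, n=8 per group. Hearts homogenized in lysis buffer with protease and phosphatase inhibitors and spun at 12,000 rpm for 30 min at 4 °C. Nuclear and cytoplasmic fractions prepared with a kit. Protein measured by BCA; 30 µg run on 10% SDS-PAGE, transferred to PVDF and immunoblotted; bands quantified by densitometry.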

Data set [10] concerns Rattus norvegicus. Briefly: Antifibrotic activity in abdominal aortic constriction Sprague-Dawley rat model of cardiac fibrosis assessed as down regulation of collagen expression in heart at 5 mg/kg, ip administered once daily for 4 weeks measured post-last dose by Western blot analysis. Type of data set: functional, organism-based. The essentials: as §2
In data set [11] the target is T2, TGF-beta receptor type-1 (Rattus norvegicus). Put plainly: Inhibition of TGFbeta1 receptor in TGFbeta1-stimulated Sprague-Dawley rat cardiac fibroblasts assessed as reduction in Smad2 nuclear translocation at 10 uM measured after 5 mins by Western blot analysis. The essentials:
as §1

The species named for data set [12] is Rattus norvegicus. Put plainly: Effect on TGFbeta1 receptor expression in TGFbeta1-stimulated Sprague-Dawley rat cardiac fibroblasts at 2.5 to 10 uM measured after 5 mins by Western blot analysis. Type of data set: functional.
Data set [13] has as its system Rattus norvegicus. Put plainly: Antifibrotic activity in abdominal aortic constriction Sprague-Dawley rat model of cardiac fibrosis assessed as reduction in Smad3 nuclear translocation in heart at 5 mg/kg, ip administered once daily for 4 weeks measured post-last dose by Western blot analysis. The class given is functional, organism-based. The procedure, abridged:
as §2

Data set [14] can be described thus: Cytotoxicity against Sprague-Dawley rat cardiac fibroblasts assessed as reduction in cell viability at 25 uM measured after 48 hrs by MTT assay. The procedure, abridged:
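Primary adult male SD rat cardiac fibroblasts at passages 2–4, 5000 cells per well. Treated for 48 h, then MTT (5 mg/mL) for 4 h. Formazan dissolved in DMSO and absorbance read at 570 nm. Triplicate wells, three independent experiments.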

The test system of data set [15] is Rattus norvegicus. Briefly: Antifibrotic activity in abdominal aortic constriction Sprague-Dawley rat model of cardiac fibrosis assessed as diastolic left ventricular posterior wall thickness at 5 mg/kg, ip administered once daily for 4 weeks measured post-last dose by echocardiography (reference value: 2.33 +/- 0.31 mm). Type of data set: functional.

Molecules are shown by their SMILES. Active and inactive are the calls of the source. The calls are words filed in the database; no cut-off is given here.

As a reminder, the IC50 is the concentration that inhibits the measured activity by half.

Sequence of TGF-beta receptor type-2 (Homo sapiens) (P37173 whole entry): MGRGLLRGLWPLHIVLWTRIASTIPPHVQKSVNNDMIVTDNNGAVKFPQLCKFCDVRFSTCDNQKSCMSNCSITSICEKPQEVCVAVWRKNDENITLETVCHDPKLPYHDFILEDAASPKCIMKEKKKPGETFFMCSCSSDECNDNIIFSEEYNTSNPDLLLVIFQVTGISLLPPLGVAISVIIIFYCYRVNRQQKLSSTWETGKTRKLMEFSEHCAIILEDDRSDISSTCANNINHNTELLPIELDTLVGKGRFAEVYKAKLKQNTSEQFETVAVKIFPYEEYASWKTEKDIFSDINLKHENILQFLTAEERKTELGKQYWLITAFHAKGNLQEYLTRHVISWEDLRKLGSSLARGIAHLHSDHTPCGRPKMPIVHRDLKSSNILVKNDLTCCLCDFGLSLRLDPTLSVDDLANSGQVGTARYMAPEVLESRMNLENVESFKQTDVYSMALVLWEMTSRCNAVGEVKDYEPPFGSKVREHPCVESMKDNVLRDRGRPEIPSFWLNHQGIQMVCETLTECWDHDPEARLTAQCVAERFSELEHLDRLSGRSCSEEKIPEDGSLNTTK

Regarding `C=C(C)[C@@H]1C/C=C(\C)C(=O)CCC2=C[C@@H]1OC2=O`, the IC50 in data set [1] stood at 14.9 nM. Also, the inhibition result in data set [2], in [6] and in data set [11] was “Active” in each case. Also, the outcome in data set [3] and in data set [12] was inactive. The inhibition entry in data set [4] is “Dose-dependent effect”. For the same compound, the Activity in data set [5] was 71.38%; in data set [7], 4.74 mm; in data set [14] it was “Non-Toxic”; in data set [15], 2 mm. Also, the inhibition result in [8] is “inactive”. The outcome in data set [9], in data set [10] and in data set [13] was Active.

(Values after ChEMBL document CHEMBL4373718, “Germacrane Sesquiterpenoids as a New Type of Anticardiac Fibrosis Agent Targeting Transforming Growth Factor β Type I Receptor” (J Med Chem, 2019).)
